TDP2 inh = human TDP2 enzyme inhibitors, primary screen, biochemical, epi absorbance, recombinant enzyme | T5PNP hydrolysis, p-nitrophenol absorbance 415 nm | AID 720702, 2013 | inhibition, % at 12.8 µM | 370,000 tested, 0.34% active;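 active = inhibition above the mean of all tested compounds plus 3 SD, set per campaign, cut at about 25% in these data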;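 also: 0% = DMSO with enzyme and 100% = buffer with substrate but no TDP2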
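Test system: Human TDP2 enzyme | Reagent: 5 mM T5PNP | Compound dosing: 12.8 µM single point, 1% DMSO | Incubation: Enzyme reaction with compound for 2 h at 37 °C | Technique: p-Nitrophenol epi absorbance | Read-out: % inhibition relative to enzyme-containing and enzyme-free wells | Benchmarks: High control without enzyme, low control DMSO plus TDP2 | Replicates: Singlicate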
LEDGF integ inh = blockers of LEDGF/p75-dependent integrase strand transfer – biochemical, TR-FRET, high throughput, primary screen. inhibition, % at 3.7 µM. 370,000 tested, 0.64% active. AID 743269, 2014. HIV-1 integrase (with human LEDGF/p75). TR-FRET IN-LEDGF/p75 DNA integration, Eu/Cy5;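 active = inhibition above the screen-wide mean plus 3 SD, cut at about 13% in these data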;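 also: signal is the Cy5 over europium emission ratio at 671 and 618 nm; 0% = plate median of compound wells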
Rin1 Abl inh = inhibitors of Rin1-Abl protein binding, primary screen, biochemical, TR-FRET | 360,000 tested, 0.4% active | Tyrosine-protein kinase ABL1 (Homo sapiens) + Ras and Rab interactor 1 (Homo sapiens), … | AID 588664, 2011 | inhibition, % at 7.35 µM; in the data active = inhibition above about 5%, passing the limit was not always enough
MBD2 inh = inhibitors of MBD2 binding to methylated DNA, primary screen, biochemical, TR-FRET, DNA-binding domain, human; MBD2 binding to methylated oligonucleotide; inhibition, % at 4.4 µM; 370,000 tested, 0.31% active; in the data active = inhibition above about 13%
UHRF1 MBD2 ctr = UHRF1 methylated DNA binding inhibitors, primary screen, counter-screen for MBD2 inhibitor project, biochemical, TR-FRET, human UHRF1, single concentration. UHRF1 binding to methylated oligo. inhibition, % at 4.4 µM. 370,000 tested, 0.75% active. AID 687016, 2013; in the data active = inhibition above about 21%;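 also: UHRF1 SRA domain binding a hemimethylated CpG hairpin DNA probe; 0% = median of test compound wells and 100% = reference inhibitor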
Target sequence (Q96T88 whole entry, looked up, the tested form may be a part): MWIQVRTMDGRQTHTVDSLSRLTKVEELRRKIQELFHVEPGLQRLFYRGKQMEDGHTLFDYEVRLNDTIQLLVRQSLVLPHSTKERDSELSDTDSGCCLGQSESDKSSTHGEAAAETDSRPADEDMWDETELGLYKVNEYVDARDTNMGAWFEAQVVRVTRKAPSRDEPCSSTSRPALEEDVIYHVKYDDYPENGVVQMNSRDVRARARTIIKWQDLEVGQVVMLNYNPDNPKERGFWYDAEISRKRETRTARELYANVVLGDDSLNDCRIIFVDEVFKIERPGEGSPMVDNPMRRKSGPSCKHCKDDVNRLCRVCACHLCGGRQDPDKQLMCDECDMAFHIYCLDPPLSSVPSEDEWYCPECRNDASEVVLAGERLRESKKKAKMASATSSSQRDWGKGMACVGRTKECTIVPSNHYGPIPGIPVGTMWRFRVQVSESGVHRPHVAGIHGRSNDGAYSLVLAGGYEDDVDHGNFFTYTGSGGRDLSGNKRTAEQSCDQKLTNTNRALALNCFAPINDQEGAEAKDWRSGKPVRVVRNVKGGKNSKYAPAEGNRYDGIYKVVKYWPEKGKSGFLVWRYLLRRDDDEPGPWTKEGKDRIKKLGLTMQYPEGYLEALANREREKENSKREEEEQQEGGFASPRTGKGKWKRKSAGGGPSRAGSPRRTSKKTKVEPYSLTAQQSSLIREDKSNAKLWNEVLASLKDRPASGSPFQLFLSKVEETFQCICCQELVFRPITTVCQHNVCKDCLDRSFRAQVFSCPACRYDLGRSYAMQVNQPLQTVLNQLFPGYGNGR
Starred values were filed as active, the others as inactive. Only some compounds are listed: those with a hit (about 1.9% of all), similar ones and a draw of the others.

COc1ccccc1NC(=O)/C(=C/c1cccc([N+](=O)[O-])c1)c1ccccc1 was read as TDP2 inh -4.5, LEDGF integ inh -4.5, Rin1 Abl inh -4.6, MBD2 inh -3.4 and UHRF1 MBD2 ctr 46.7*.
`Cc1[nH]c2ccccc2c1C(=O)C(=O)N(C)C1CCCCC1` gave TDP2 inh 7.0, LEDGF integ inh 0.2, Rin1 Abl inh -0.9, MBD2 inh -5.1 and UHRF1 MBD2 ctr 1.1.
`COC(=O)[C@]12C[C@H](CC(=O)N3CCC(c4ccccc4)CC3)C(=O)N(Cc3ccc(Cl)cc3Cl)C1=C[C@H](COCc1ccccc1)O[C@@H]2C` gave TDP2 inh -6.3, LEDGF integ inh 0.4, MBD2 inh 1.0 and UHRF1 MBD2 ctr 5.2.
For Cc1cc(NC(=O)CN(C)C)c([N+](=O)[O-])cc1C the results were TDP2 inh 0.1, LEDGF integ inh -3.8, Rin1 Abl inh -2.0, MBD2 inh 1.2 and UHRF1 MBD2 ctr 41.8*.
Screening CCOC(=O)N1CCN(C(=O)CCNS(=O)(=O)c2ccccc2)CC1 returned TDP2 inh -4.6, LEDGF integ inh 0.0, Rin1 Abl inh -0.7, MBD2 inh 0.9 and UHRF1 MBD2 ctr 21.6*.
For CCCc1nc2ccc(Br)cn2c1Cc1cccc(Cl)c1 the results were TDP2 inh 1.8, LEDGF integ inh -1.6, Rin1 Abl inh 1.3, MBD2 inh 7.8 and UHRF1 MBD2 ctr 21.0*.
For COc1ccc(NC(=O)N2C[C@H]3CON(C)[C@H]3C[C@H]2c2ccc(N3CCCCC3)cc2)cc1 the results were TDP2 inh 4.0, LEDGF integ inh 3.5, Rin1 Abl inh 6.4, MBD2 inh -1.8 and UHRF1 MBD2 ctr -2.5.
For Cc1cccc(CC2CC(=O)N(CCc3ccc4c(c3)OCO4)C2=O)c1 (configuration not stated) the results were TDP2 inh -8.2, LEDGF integ inh 6.6, Rin1 Abl inh -1.0, MBD2 inh 12.5 and UHRF1 MBD2 ctr 39.7*.
For CCCCS(=O)(=O)N1CCCc2nc(-c3ccc(F)cc3)ccc21 the results were TDP2 inh 1.6, LEDGF integ inh 1.1, MBD2 inh -1.6 and UHRF1 MBD2 ctr -1.5.
Screening CSc1ccccc1NC(=O)Nc1ccccc1Cl returned TDP2 inh 7.5, LEDGF integ inh -1.7, Rin1 Abl inh 0.6, MBD2 inh 2.0 and UHRF1 MBD2 ctr -0.3.
`COc1cccc(CNC(=O)[C@H]2CCCN2C(=O)[C@H]2CCCN2C(=O)c2ccccc2C(F)(F)F)c1` gave TDP2 inh 7.9, LEDGF integ inh -2.3, MBD2 inh -2.0 and UHRF1 MBD2 ctr -1.4.
Screening CCC(C#Cc1ccccc1)NCc1ccc(OC)cc1OC (configuration not stated) returned TDP2 inh -16.4, LEDGF integ inh 7.2, MBD2 inh -0.4 and UHRF1 MBD2 ctr 1.4.
`CCSc1nnc(NC(=O)CSc2sc3c(O)cc(=O)[nH]c3c2C#N)s1` gave TDP2 inh -0.8, LEDGF integ inh -0.8, Rin1 Abl inh 0.7, MBD2 inh 10.8 and UHRF1 MBD2 ctr 31.5*.
For CC1(C(=O)NS(=O)(=O)C2CC2)CCCN(C(=O)Cc2ccc(F)cc2)C1 (configuration not stated) the results were TDP2 inh -8.9, LEDGF integ inh 2.9, Rin1 Abl inh 0.8, MBD2 inh -6.5 and UHRF1 MBD2 ctr 0.5.
COC(=O)c1ccc2nc(-c3ccccc3)c(Cc3ccsc3)n2c1 was read as TDP2 inh -1.9, LEDGF integ inh -0.2, Rin1 Abl inh 3.7, MBD2 inh 2.3 and UHRF1 MBD2 ctr 22.2*.
For O=C1C(O)=CC(=C(c2ccccc2)c2ccccc2)c2ccccc21 the results were TDP2 inh 25.6*, LEDGF integ inh 10.7, Rin1 Abl inh -1.6, MBD2 inh -0.9 and UHRF1 MBD2 ctr -3.2.
COc1ccc(CC(=O)N(C)Cc2ccc(Cl)cc2)cc1S(=O)(=O)N1CCOCC1 was read as TDP2 inh -2.0, LEDGF integ inh 2.9, Rin1 Abl inh 3.9, MBD2 inh -1.9 and UHRF1 MBD2 ctr -2.2.
Cc1[nH]n(-c2ccccc2)c(=O)c1Sc1ccc(Cl)cc1 was read as TDP2 inh 10.1, LEDGF integ inh -1.0, Rin1 Abl inh -2.5, MBD2 inh -1.8 and UHRF1 MBD2 ctr -5.3.
Screening O=C(Nc1ccc2nc(-c3ccco3)c(-c3ccco3)nc2c1)N1CCN(c2ccccn2)CC1 returned TDP2 inh 11.6, LEDGF integ inh 23.8*, Rin1 Abl inh -0.6, MBD2 inh 3.5 and UHRF1 MBD2 ctr 4.1.

Assay outcomes from PubChem.
